According to ChEMBL document CHEMBL3585304, “Synthesis and evaluation of tamoxifen derivatives with a long alkyl side chain as selective estrogen receptor down-regulators” (Bioorg Med Chem, 2015):
Active and inactive are the calls of the source. The rule behind the calls is not given here.

Tests used:
MCF7 [1] = assay: Reduction in endogenous ERalpha expression in human MCF7 cells at 10 uM after 6 hrs by Western blot analysis; type: functional, cell-based
In short: (§1)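 MCF-7 cells exposed to compounds (10 µM shown for the chain-length series) for 6 h. Cells lysed in 1% SDS, 0.1 M Tris–HCl pH 7.0, 10% glycerol and boiled 10 min. Protein measured by BCA, and equal amounts run on SDS–PAGE, transferred to PVDF and immunoblotted for endogenous ERα.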

Estrogen receptor = molecular target: T1, Estrogen receptor (Homo sapiens, UniProt P03372); assay: Inhibition of ERalpha (unknown origin) by fluorescence polarization-based competition binding assay
T1 sequence (P03372 whole entry): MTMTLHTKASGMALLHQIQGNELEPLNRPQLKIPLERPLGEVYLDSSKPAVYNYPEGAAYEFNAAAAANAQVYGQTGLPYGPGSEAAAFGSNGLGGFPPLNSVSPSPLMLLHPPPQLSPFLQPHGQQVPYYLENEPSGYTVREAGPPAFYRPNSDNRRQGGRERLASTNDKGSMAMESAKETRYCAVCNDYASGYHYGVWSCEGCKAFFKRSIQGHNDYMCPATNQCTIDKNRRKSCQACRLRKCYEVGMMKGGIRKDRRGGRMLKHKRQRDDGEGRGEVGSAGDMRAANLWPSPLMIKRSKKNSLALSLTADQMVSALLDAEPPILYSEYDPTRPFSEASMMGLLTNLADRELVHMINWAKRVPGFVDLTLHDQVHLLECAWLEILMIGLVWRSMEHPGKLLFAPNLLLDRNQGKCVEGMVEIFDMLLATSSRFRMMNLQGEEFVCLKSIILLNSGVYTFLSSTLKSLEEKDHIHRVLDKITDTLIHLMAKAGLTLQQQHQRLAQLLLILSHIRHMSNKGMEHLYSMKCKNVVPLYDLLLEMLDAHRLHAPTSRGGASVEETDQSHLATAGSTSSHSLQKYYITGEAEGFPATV

MCF7 [2] = assay: Reduction in endogenous ERalpha expression in human MCF7 cells after 6 hrs by Western blot analysis; type: functional, cell-based; in short: as §1
MCF7 [3] = assay: Reduction in endogenous ERalpha expression in human MCF7 cells at 0.1 to 1 uM after 6 hrs by Western blot analysis in presence of 10 uM MG132 proteasome inhibitor; type: functional, cell-based
In short: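 MCF-7 cells incubated 6 h with graded compound concentrations, with or without proteasome inhibitor MG132 (10 µM). Lysis in 1% SDS, 0.1 M Tris–HCl pH 7.0, 10% glycerol, then boiling 10 min. BCA protein assay, equal loading on SDS–PAGE, PVDF transfer, and Western blot detection of ERα.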

SMILES	inhibition (MCF7 [1])	IC50 (Estrogen receptor)	inhibition (MCF7 [2])	inhibition (MCF7 [3])
CCCCCCCCNCCOc1ccc(/C(=C(/CC)c2ccccc2)c2ccc(O)cc2)cc1	inactive	53 nM	–	–
CCCCCCCCCCCCCCCCNCCOc1ccc(/C(=C(/CC)c2ccccc2)c2ccc(O)cc2)cc1	inactive	4.8 nM	–	–
CCCCCCCCCCCCCCNCCOc1ccc(/C(=C(/CC)c2ccccc2)c2ccc(O)cc2)cc1	inactive	11 nM	–	–
CCCCCCCCCCNCCOc1ccc(/C(=C(/CC)c2ccccc2)c2ccc(O)cc2)cc1	Active	3.6 nM	–	–
CCCCCCCCCCCCNCCOc1ccc(/C(=C(/CC)c2ccccc2)c2ccc(O)cc2)cc1	–	14 nM	–	–
CCCCCCCCCCCCCCCCCCNCCOc1ccc(/C(=C(/CC)c2ccccc2)c2ccc(O)cc2)cc1	–	> 100000 nM	–	–
CCC(=C(c1ccc(O)cc1)c1ccc(OCCN(C)C)cc1)c1ccccc1	inactive	–	–	–
CC/C(=C(\c1ccc(O)cc1)c1ccc(OCCNC)cc1)c1ccccc1	inactive	–	–	–
CC/C(=C(\c1ccc(O)cc1)c1ccc(OCCNCCCCCCCCCCF)cc1)c1ccccc1	Active	3.4 nM	Dose-dependent effect	inactive
CCCCCCNCCOc1ccc(/C(=C(/CC)c2ccccc2)c2ccc(O)cc2)cc1	inactive	151 nM	–	–
CC/C(=C(\c1ccc(O)cc1)c1ccc(OCCNCCCCCCCCCCO)cc1)c1ccccc1	inactive	210 nM	–	–
